How the values were obtained:
Squalene synthase = molecular target: T1, Squalene synthase (Rattus norvegicus, UniProt Q02769); assay: In vitro inhibitory activity against Squalene Synthase
T1 sequence (Q02769 whole entry): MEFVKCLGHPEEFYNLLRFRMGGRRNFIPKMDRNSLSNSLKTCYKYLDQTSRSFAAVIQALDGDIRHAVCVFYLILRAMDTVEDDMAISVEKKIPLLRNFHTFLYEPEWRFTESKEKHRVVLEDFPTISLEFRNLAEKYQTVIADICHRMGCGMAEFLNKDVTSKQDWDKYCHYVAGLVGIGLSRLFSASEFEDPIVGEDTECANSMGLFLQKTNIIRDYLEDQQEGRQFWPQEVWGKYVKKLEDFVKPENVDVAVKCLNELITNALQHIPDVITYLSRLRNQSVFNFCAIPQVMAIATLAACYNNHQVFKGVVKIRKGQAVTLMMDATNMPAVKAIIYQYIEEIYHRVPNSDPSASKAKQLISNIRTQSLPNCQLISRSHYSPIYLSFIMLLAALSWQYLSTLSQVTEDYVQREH
Outline: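 Squalene synthase inhibition measured in a rat liver microsomal enzyme assay.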

Monkey [1] = assay: In vivo percent change of HDL cholesterol in monkeys at 20 mg/kg/day for 5 days dose; type: functional, Cercopithecidae
Outline: (§1)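 Cynomolgus monkeys (n = 4) were given 20 mg/kg po daily for 5 days, and controls received vehicle with 0.2% methocel. Animals were fasted overnight before the last dose and bled from the femoral vein 2 h after dosing on day 5, before feeding. Plasma lipids are expressed as % change from pretreatment, with one-sample t-tests.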

Monkey [2] = assay: In vivo percent change of LDL cholesterol in monkeys at 20 mg/kg/day for 5 days dose; type: functional, Cercopithecidae; outline: as §1
Monkey [3] = assay: In vivo percent change of total cholesterol in monkeys at 20 mg/kg/day for 5 days dose c; type: functional, Cercopithecidae; outline: as §1
Monkey [4] = assay: In vivo percent change of total cholesterol in monkeys at 20 mg/kg/day for 5 days dose; type: functional, Cercopithecidae; outline: as §1

| IC50 (Squalene synthase) | Structure (SMILES) | Change (Monkey [1]) | Change (Monkey [2]) | Change (Monkey [3]) | Change (Monkey [4]) |
| --- | --- | --- | --- | --- | --- |
| 10 µM | CN(Cc1ccc(OCc2ccccc2)cc1)C(=O)[C@@H]1[C@H](C(=O)O)[C@@H](C(=O)O)[C@H]1C(=O)N(C)Cc1ccc(OCc2ccccc2)cc1 |  |  |  |  |
|  | CCCN(Cc1ccc(Oc2ccccc2)cc1)C(=O)[C@@H]1[C@H](C(=O)O)[C@@H](C(=O)O)[C@H]1C(=O)N(CCC)Cc1ccc(Oc2ccccc2)cc1 | -4% | -36% | -12% |  |
| 8 µM | CN(Cc1cccc(Oc2ccccc2)c1)C(=O)[C@@H]1[C@H](C(=O)O)[C@@H](C(=O)O)[C@H]1C(=O)N(C)Cc1cccc(Oc2ccccc2)c1 |  |  |  |  |
| 0.14 µM | CC(C)N(Cc1ccc(Oc2ccccc2)cc1)C(=O)[C@@H]1[C@H](C(=O)O)[C@@H](C(=O)O)[C@H]1C(=O)N(Cc1ccc(Oc2ccccc2)cc1)C(C)C |  |  |  |  |
|  | CC[C@H](C)C(=O)O[C@H]1C[C@@H](C)C=C2C=C[C@H](C)[C@H](CC[C@@H]3C[C@@H](O)CC(=O)O3)[C@H]21 [LOVASTATIN] | -12% | -21% |  | -19% |

Source: ChEMBL document CHEMBL1130208, “(1 alpha, 2 beta, 3 beta, 4 alpha)-1,2-bis[N-propyl-N-(4-phenoxybenzyl) amino]carbonyl]cyclobutane-3,4-dicarboxylic acid (A-87049): a novel potent squalene synthase inhibitor” (J Med Chem, 1997)
